Measured values published in ChEMBL document CHEMBL1129645, “A novel series of [2-[methyl(2-phenethyl)amino]-2-oxoethyl] benzene-containing leukotriene B4 antagonists: initial structure-activity relationships” (J Med Chem, 1996).
pIC50: −log10 of the molar value.

Legend:
[1] = target: T1, Leukotriene B4 receptor 1 (Homo sapiens, UniProt Q15722); assay: Compound tested for binding affinity against Leukotriene B4 receptor using radioligand binding assay from Human PMN cells at a concentration of 300 nM.; type: cell-based
T1 sequence (Q15722 whole entry): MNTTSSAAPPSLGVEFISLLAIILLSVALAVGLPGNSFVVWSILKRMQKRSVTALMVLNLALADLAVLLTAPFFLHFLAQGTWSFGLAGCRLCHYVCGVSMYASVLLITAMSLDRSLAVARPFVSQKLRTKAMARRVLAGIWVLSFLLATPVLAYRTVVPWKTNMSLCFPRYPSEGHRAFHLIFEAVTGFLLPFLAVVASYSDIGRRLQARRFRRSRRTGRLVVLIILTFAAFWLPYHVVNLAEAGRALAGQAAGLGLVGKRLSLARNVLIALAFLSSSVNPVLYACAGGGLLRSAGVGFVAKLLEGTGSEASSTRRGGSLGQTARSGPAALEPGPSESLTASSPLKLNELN
Procedure, shortened: (§1)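 Human PMNs from acid-citrate-dextrose blood, used within 2 h, isolated by dextran sedimentation and Histopaque 1077 with hypotonic erythrocyte lysis. Cells were resuspended in Hanks/5 mM HEPES pH 7.4/1% ovalbumin. Compound in DMSO, 0.5 nM [3H]LTB4 and 3 × 10^6 PMN/mL were incubated 20 min at 4 °C, then GF/B filtered and scintillation counted. Nonspecific binding was defined with 1 µM LTB4. Read-out was % inhibition or IC50.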

[2] = target: Leukotriene B4 receptor (Cavia porcellus); assay: Binding affinity for Leukotriene B4 receptor of guinea pig spleen membranes
[3] = target: T1, Leukotriene B4 receptor 1; assay: (§2) Compound tested for binding affinity against Leukotriene B4 receptor using radioligand binding assay from Human PMN cells; type: cell-based; procedure, shortened: as §1
[4] = tested on: Leukotriene B4 receptor (Cavia porcellus); assay: Compound tested for binding affinity against Leukotriene B4 receptor using radioligand binding assay from guinea pig spleen membranes at a concentration of 300 nM.; details: Membrane
[5] = target: T1, Leukotriene B4 receptor 1; assay: as §2; type: cell-based; remark: listed apart in the source
Procedure, shortened: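 Cells were resuspended in Hanks/5 mM HEPES pH 7.4/1% ovalbumin. Compound in DMSO, 0.5 nM [3H]LTB4 and 3 × 10^6 PMN/mL were incubated 20 min at 4 °C, then GF/B filtered and scintillation counted. Nonspecific binding was defined with 1 µM LTB4. Read-out was % inhibition or IC50.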

Row | Compound | I [1] | IC50 [2] | other results
1 | CN(CCc1ccccc1)C(=O)Cc1cc(CC(=O)O)cc(OC/C=C/c2ccccc2)c1 | 16% | 1.2 µM | 
2 | CN(CCc1ccccc1)C(=O)Cc1ccc(-c2ccccc2)c(/C=C/C(=O)O)c1 |  | 0.0446 µM | pIC50 [3]: 6.70
3 | CN(CCc1ccccc1)C(=O)Cc1cc(OCC(=O)O)cc(OCc2ccccc2)c1 |  | 0.0533 µM | 
4 | CN(CCc1ccccc1)C(=O)Cc1cccc(OCc2ccccc2)c1 |  | 0.225 µM | 
5 | COC(=O)c1cc(CC(=O)N(C)CCc2ccccc2)ccc1-c1ccccc1 | 0% |  | I [4]: 37%
6 | C/C(=C\c1cc(CC(=O)N(C)CCc2ccccc2)ccc1-c1ccccc1)C(=O)O |  | 0.065 µM | 
7 | CN(CCc1ccccc1)C(=O)Cc1ccc(-c2ccccc2)c(C(=O)O)c1 |  | 0.027 µM | 
8 | CN(CCc1ccccc1)C(=O)Cc1cc(CC(=O)O)cc(OCc2ccccc2)c1 |  | 0.2 µM | 
9 | CN(CCc1ccccc1)C(=O)Cc1ccc(OCc2ccccc2)cc1 |  | 0.0656 µM | pIC50 [5]: 6.05
10 | CN(CCc1ccccc1)C(=O)Cc1cc(OCc2ccccc2)ccc1C(=O)O | 28% | 0.25 µM | 
11 | C/C(=C\C(=O)O)c1cc(CC(=O)N(C)CCc2ccccc2)cc(OCc2ccccc2)c1 | 29% | 0.143 µM | 
12 | CN(CCc1ccccc1)C(=O)Cc1ccc(-c2ccccc2)c(CO)c1 | 18% |  | 
13 | CN(CCc1ccccc1)C(=O)Cc1ccc(OCc2ccccc2)c(/C=C/C(=O)O)c1 | 27% | 0.00227 µM | 
